# Reference: ChEMBL document CHEMBL1777764, “Synthesis and evaluation of 1-(1H-indol-3-yl)ethanamine derivatives as new antibacterial agents” (Bioorg Med Chem, 2011)
# What was measured:
# [1] = system: Haemophilus influenzae; assay: Antibacterial activity against Haemophilus influenzae ATCC 49766 after 18 hrs by broth microdilution method; type: functional; settings: ATCC 49766, 18 h
# In short: (§1)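 Broth microdilution following ISO 20776-1:2006 and CLSI M07-A8, in Mueller-Hinton broth with 5% sheep blood for these fastidious species. Inoculum was 10^6 cfu/ml, with compound serial dilutions spanning 2 to 128 ug/ml and a compound-free growth control well. Plates were read after 18 h at 37 °C. MIC was the lowest concentration with no visible growth. Each compound was tested at least twice.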
# [2] = system: Staphylococcus aureus; assay: Antibacterial activity against Staphylococcus aureus ATCC 9144 after 18 hrs by broth microdilution method; type: functional; settings: ATCC 9144, 18 h
# In short: (§2)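 MIC by broth microdilution per ISO 20776-1:2006 and CLSI M07-A8. Inoculum 10^6 cfu/ml in Mueller-Hinton broth with compound serially diluted, final concentrations 2 to 128 ug/ml, duplicate rows, no-drug growth control. Incubation 18 h at 37 °C. MIC taken as lowest concentration giving complete inhibition of visible growth. Each compound tested at least twice.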
# [3] = system: Streptococcus agalactiae; assay: Antibacterial activity against Streptococcus agalactiae ATCC 12400 after 18 hrs by broth microdilution method; type: functional; settings: ATCC 12400, 18 h
# In short: as §1, with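 “broth.” for “broth with 5% sheep blood for these fastidious species.”, “incubated” for “read after”, “giving complete inhibition of” for “with no”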
# [4] = system: Staphylococcus aureus; assay: Antibacterial activity against Staphylococcus aureus ATCC 29213 after 18 hrs by broth microdilution method; type: functional; settings: ATCC 29213, 18 h; in short: as §2
# [5] = system: Staphylococcus aureus; assay: Antibacterial activity against Staphylococcus aureus ATCC 25923 after 18 hrs by broth microdilution method; type: functional; settings: ATCC 25923, 18 h; in short: as §2
# [6] = system: Staphylococcus aureus; assay: Antibacterial activity against vancomycin intermediate Staphylococcus aureus […] after 18 hrs by broth microdilution method; type: functional
# In short: as §1, with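 “broth.” for “broth with 5% sheep blood for these fastidious species.”, “incubated” for “read after”, “giving complete inhibition of” for “with no”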
# [7] = system: Staphylococcus aureus; assay: Antibacterial activity against Staphylococcus aureus ATCC 6538 after 18 hrs by broth microdilution method; type: functional; settings: ATCC 6538, 18 h; in short: as §2
# [8] = system: Staphylococcus aureus; assay: Antibacterial activity against Staphylococcus aureus CIP 103428 after 18 hrs by broth microdilution method; type: functional; settings: CIP 103428, 18 h; in short: as §2
# [9] = system: Staphylococcus epidermidis; assay: Antibacterial activity against Staphylococcus epidermidis CIP 103627 after 18 hrs by broth microdilution method; type: functional; settings: CIP 103627, 18 h; in short: as §2
# [10] = system: Staphylococcus epidermidis; assay: Antibacterial activity against Staphylococcus epidermidis CIP 81.55 after 18 hrs by broth microdilution method; type: functional; settings: CIP 81.55, 18 h; in short: as §2
# [11] = system: Enterococcus faecalis; assay: Antibacterial activity against Enterococcus faecalis ATCC 29212 after 18 hrs by broth microdilution method; type: functional; settings: ATCC 29212, 18 h
# In short: as §1, with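 “broth.” for “broth with 5% sheep blood for these fastidious species.”, “incubated” for “read after”, “giving complete inhibition of” for “with no”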
# [12] = system: Staphylococcus aureus; assay: Antibacterial activity against Staphylococcus aureus CIP 65.6 after 18 hrs by broth microdilution method; type: functional; settings: CIP 65.6, 18 h; in short: as §2
# [13] = system: Enterococcus faecium; assay: Antibacterial activity against Enterococcus faecium CIP 54.32 after 18 hrs by broth microdilution method; type: functional; settings: CIP 54.32, 18 h
# In short: as §1, with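 “broth.” for “broth with 5% sheep blood for these fastidious species.”, “incubated” for “read after”, “giving complete inhibition of” for “with no”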
# [14] = system: Staphylococcus epidermidis; assay: Antibacterial activity against Staphylococcus epidermidis ATCC 12228 after 18 hrs by broth microdilution method; type: functional; settings: ATCC 12228, 18 h; in short: as §2
# [15] = system: Streptococcus pyogenes; assay: Antibacterial activity against Streptococcus pyogenes CIP 104226 after 18 hrs by broth microdilution method; type: functional; settings: CIP 104226, 18 h
# In short: as §1, with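 “broth.” for “broth with 5% sheep blood for these fastidious species.”, “incubated” for “read after”, “giving complete inhibition of” for “with no”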
# [16] = system: Streptococcus mitis; assay: Antibacterial activity against Streptococcus mitis CIP 103335 after 18 hrs by broth microdilution method; type: functional; settings: CIP 103335, 18 h; in short: as §1
# [17] = system: Escherichia coli; assay: Antibacterial activity against Escherichia coli ATCC 25922 after 18 hrs by broth microdilution method; type: functional; settings: ATCC 25922, 18 h
# In short: as §1, with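 “broth.” for “broth with 5% sheep blood for these fastidious species.”, “incubated” for “read after”, “giving complete inhibition of” for “with no”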
# [18] = system: MRC5; assay: Cytotoxicity against human MRC5 cells at 1 uM; type: cell-based; settings: mrc5, 1 µM
# [19] = system: KB; assay: Cytotoxicity against human KB cells at 10 uM; type: cell-based
# [20] = system: HCT-116; assay: Cytotoxicity against human HCT116 cells at 1 uM; type: cell-based; settings: hct-116, 1 µM
# [21] = system: MRC5; assay: Cytotoxicity against human MRC5 cells at 10 uM; type: cell-based; settings: mrc5, 10 µM
# [22] = system: KB; assay: Cytotoxicity against human KB cells at 1 uM; type: cell-based
# [23] = system: HCT-116; assay: Cytotoxicity against human HCT116 cells at 10 uM; type: cell-based; settings: hct-116, 10 µM
compound,measurement,setting,value
O=C(O)c1cn(C2CC2)c2cc(N3CCNCC3)c(F)cc2c1=O [CIPROFLOXACIN],MIC,[1],0.5 µg/mL
same,MIC,[2],0.5 µg/mL
same,MIC,[3],0.25 µg/mL
same,MIC,[4],0.5 µg/mL
same,MIC,[5],0.5 µg/mL
same,MIC,[6],32 µg/mL
same,MIC,[7],0.5 µg/mL
same,MIC,[8],0.5 µg/mL
same,MIC,[9],0.25 µg/mL
same,MIC,[10],0.25 µg/mL
same,MIC,[11],1 µg/mL
same,MIC,[12],0.5 µg/mL
same,MIC,[13],1 µg/mL
same,MIC,[14],0.25 µg/mL
same,MIC,[15],0.25 µg/mL
same,MIC,[16],0.25 µg/mL
same,MIC,[17],0.064 µg/mL
CC(C)CC(NO)c1c[nH]c2ccc(Br)cc12 (configuration not stated),MIC,[2],32 µg/mL
same,Activity,[18],Non-toxic
same,MIC,[4],32 µg/mL
same,MIC,[5],32 µg/mL
same,MIC,[7],32 µg/mL
same,MIC,[8],32 µg/mL
same,MIC,[9],16 µg/mL
same,Activity,[19],Non-toxic
same,MIC,[10],16 µg/mL
same,Activity,[20],Non-toxic
same,Activity,[21],Non-toxic
same,MIC,[12],32 µg/mL
same,MIC,[14],16 µg/mL
same,Activity,[22],Non-toxic
same,Activity,[23],Non-toxic
CC(C)CC(NO)c1c[nH]c2ccc(Cl)cc12 (configuration not stated),MIC,[2],16 µg/mL
same,Activity,[18],Non-toxic
same,MIC,[4],16 µg/mL
same,MIC,[5],16 µg/mL
same,MIC,[7],16 µg/mL
same,MIC,[8],16 µg/mL
same,MIC,[9],32 µg/mL
same,Activity,[19],Non-toxic
same,MIC,[10],32 µg/mL
same,Activity,[20],Non-toxic
same,Activity,[21],Non-toxic
same,MIC,[12],16 µg/mL
same,MIC,[14],32 µg/mL
same,Activity,[22],Non-toxic
same,Activity,[23],Non-toxic
